The results in this text go back to publication PMC3983340 (Journal of Medicinal Chemistry, 2014).

For assay [1], the target named is T1, C. glabrata DHFR (CgDHFR) (Candida glabrata, UniProt Q6FPH0).
T1 sequence (Q6FPH0 1-217): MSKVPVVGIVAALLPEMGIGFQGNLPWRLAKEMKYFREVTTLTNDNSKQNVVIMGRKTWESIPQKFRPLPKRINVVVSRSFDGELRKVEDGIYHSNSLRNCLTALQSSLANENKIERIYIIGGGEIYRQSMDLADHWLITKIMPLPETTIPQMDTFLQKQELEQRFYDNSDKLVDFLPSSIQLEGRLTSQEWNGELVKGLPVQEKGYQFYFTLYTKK
Nature of the assay: DHFR enzyme inhibition. In kind it is biochemical.

Assay [2] deals with C. albicans (strain SC5314). Briefly: Antifungal activity. Format: cell-based. The procedure, abridged: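 SC5314 from −80 °C glycerol stock streaked on YM agar (37 °C, 48 h); colonies cultured in glucose–salt–biotin medium, pH 7.1, at 25 °C for 18 h (also printed as 30 °C, 24–36 h). Diluted to 1 × 10^5–1 × 10^6 cells/mL in GSB over test compound in DMSO (1 μL per 100 μL). Alamar Blue added after 24 h; MIC from absorbance-maximum shift 570→600 nm. Amphotericin B, itraconazole controls.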

For orientation: pIC50 means the negative decadic logarithm of the IC50, by convention in mol/L. Lower therefore signals a high IC50.

pIC50: −log10 of the molar value.

In the case of `CCc1nc(N)nc(N)c1C#CC(C)c1cc(OC)cc(-c2ccncc2)c1` (stereo not drawn) [Compound 1], in assay [1], the pIC50 is 7.05. As for `CCc1nc(N)nc(N)c1C#CC(C)c1ccc(-c2ccc(C)cc2)nc1` (stereo not drawn) [Compound 47, 6-Ethyl-5-[3-(6-p-tolyl-pyridin-3-yl)-but-1-ynyl]-pyrimidine-2,4-diamine], in assay [2], the “MIC C. albicans in the presence of 0.01% Triton X-100” value is given as “not significantly changed”. `COc1ccc(-c2ccccc2)cc1C(C)C#Cc1c(C)nc(N)nc1N` (stereo not drawn) [Compound 2]: the “MIC C. albicans in the presence of 0.01% Triton X-100” value in assay [2] is “do inhibit the growth of C. albicans”.
